The test system of data set [1] is Mus musculus. Kind of data set: Antidepressant activity in Kunming mouse assessed as decrease in immobility time at 100 mg/kg, ip measured for last 4 mins of 6 mins test after 30 mins post dose by forced swimming test relative to control. The class given is functional. More on the design: scale not given: the % may be the effect or the level left. Particulars: route intraperitoneal. In a few lines:
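Mice were dosed ip with compounds at 100 mg/kg, suspended in 3% Tween 80 in 0.9% NaCl (0.05 mL/20 g); controls got 3% aqueous Tween 80. After 30 min each mouse was placed in a water-filled cylinder (water depth 10 cm, 23–25 °C) for 6 min. Upright floating with only slight movements was scored as immobility, timed over the last 4 min. Mean ± S.E.M., n = 8.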

In data set [2] the test system is Mus musculus. Kind of data set: Anticonvulsant activity in Kunming mouse assessed as protection against maximal electroshock-induced seizure at 300 mg/kg, ip. The class given is functional, organism-based. More on the design: dose 300 mg/kg. The method in brief:
(§1)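 Mice held on a 12-h light/dark cycle at 23 ± 2 °C with free food and water. Compounds were given ip as suspensions in aqueous Tween 80 (3% v/v, 0.9% NaCl) at 0.05 mL/20 g body weight. The maximal electroshock test was scored as number of animals protected over number tested.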
On the technique in general: In the maximal electroshock model the usual endpoint is tonic extension of the hind limbs.

The test system of data set [3] is Mus musculus. Nature of the data set: Anticonvulsant activity in Kunming mouse assessed as protection against maximal electroshock-induced seizure at 100 mg/kg, ip. The class given is functional, organism-based. More on the design: dose 100 mg/kg. The method in brief:
as §1

Data set [4] deals with Mus musculus. Kind of data set: Anticonvulsant activity in Kunming mouse assessed as protection against maximal electroshock-induced seizure at 30 mg/kg, ip. The class given is functional, organism-based. Also on record: dose 30 mg/kg. The method in brief: as §1
In data set [5] the test system is Mus musculus. Kind of data set: Toxicity in Kunming mouse assessed as increase in locomotor activity at 100 mg/kg, ip administered 60 mins prior to test measured for 3 mins by open-field test. The following applies: in vivo, 0.05 h. The class given is organism-based. More on the design: dose 100 mg/kg, route intraperitoneal. The method in brief:
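Open-field exploratory activity was recorded for 3 min, starting 60 min after ip dosing in 3% Tween 80/0.9% NaCl vehicle. Counts were taken for locomotion (line crossings), rearing (standing on hind legs) and grooming, and compared with a vehicle control group.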

Activity calls are given as the source filed them. No cut-off for these calls is given here.

Regarding `Fc1ccccc1Oc1nc2ccsc2c2nnnn12`, the Activity in the data set with Mus musculus [1] was 9.33%. Besides, the result in the data set with Mus musculus [2], in the data set with Mus musculus [3] and in the data set with Mus musculus [4] was inactive.

Take `COc1cccc(Oc2nc3ccsc3c3nnnn23)c1`: the Activity in the data set on Mus musculus [1] worked out at 37.41%. The outcome in the data set on Mus musculus [2], in the data set on Mus musculus [3] and in the data set with Mus musculus [4] was inactive.

`FC(F)(F)c1ccc(Oc2nc3ccsc3c3nnnn23)cc1`: the Activity in the data set with Mus musculus [1] amounted to 25.16%. For the same molecule, the outcome in the data set on Mus musculus [2], in the data set on Mus musculus [3] and with Mus musculus [4] was inactive.

As for `Clc1cccc(Oc2nc3ccsc3c3nnnn23)c1`, the Activity in the data set with Mus musculus [1] turned out to be 15.42%. In addition, the result with Mus musculus [2], with Mus musculus [3] and with Mus musculus [4] was inactive.

For `COc1ccc(Oc2nc3ccsc3c3nnnn23)cc1`, in the data set on Mus musculus [1], the Activity was determined as 46.18%. The result in the data set on Mus musculus [2], with Mus musculus [3] and in the data set with Mus musculus [4] was inactive.

With `Nc1cccc(Oc2nc3ccsc3c3nnnn23)c1`, the Activity with Mus musculus [1] was found to be 27.59%. Also, the outcome with Mus musculus [3] and with Mus musculus [4] was inactive.

Turning to `COc1ccccc1Oc1nc2ccsc2c2nnnn12`, the Activity in the data set with Mus musculus [1] is reported as 26.05%. Further, the result with Mus musculus [2], with Mus musculus [3] and in the data set on Mus musculus [4] was inactive.

Take `Cc1cccc(Oc2nc3ccsc3c3nnnn23)c1`: in the data set on Mus musculus [1], the Activity is 39.04%. Also, the result in the data set with Mus musculus [2], with Mus musculus [3] and in the data set on Mus musculus [4] was inactive.

Take `Cc1ccc(Oc2nc3ccsc3c3nnnn23)cc1`: the Activity in the data set with Mus musculus [1] amounted to 36.6%. Moreover, the result in the data set on Mus musculus [2], in the data set with Mus musculus [3] and in the data set on Mus musculus [4] was inactive.

On to `c1ccc(Oc2nc3ccsc3c3nnnn23)cc1`, for which the Activity in the data set with Mus musculus [1] was found to be 26.46%. In addition, the outcome in the data set with Mus musculus [3] and in the data set on Mus musculus [4] was inactive.

On to `Clc1ccc(Oc2nc3ccsc3c3nnnn23)cc1`, for which the Activity with Mus musculus [1] is on record as 35.63%. Also, the outcome in the data set on Mus musculus [2], in the data set on Mus musculus [3] and in the data set with Mus musculus [4] was inactive.

`CNCCC(Oc1ccc(C(F)(F)F)cc1)c1ccccc1` (stereo not drawn) [FLUOXETINE]: the Activity with Mus musculus [1] was 58.09%.

As for `Fc1cccc(Oc2nc3ccsc3c3nnnn23)c1`, the Activity in the data set on Mus musculus [1] is 25.73%. Further, the outcome in the data set with Mus musculus [2], in the data set with Mus musculus [3] and with Mus musculus [4] was inactive.

Consider `Clc1ccc(Oc2nc3ccsc3c3nnnn23)c(Cl)c1`, for which the values for the Activity in the data set on Mus musculus [1] and in the data set on Mus musculus [5] were 51.62% and “Non-toxic”, respectively. The result in the data set with Mus musculus [2], with Mus musculus [3] and in the data set on Mus musculus [4] was inactive.

As to `Nc1ccccc1Oc1nc2ccsc2c2nnnn12`, in the data set on Mus musculus [1], the Activity turned out to be 22.8%. For the same molecule, the result in the data set with Mus musculus [2] was Active. The result in the data set on Mus musculus [4] was inactive.

For `Cc1ccccc1Oc1nc2ccsc2c2nnnn12`, in the data set with Mus musculus [1], the Activity came to 36.44%. For the same molecule, the outcome in the data set on Mus musculus [2], with Mus musculus [3] and in the data set with Mus musculus [4] was inactive.

In the case of `Fc1ccc(Oc2nc3ccsc3c3nnnn23)cc1`, the Activity in the data set with Mus musculus [1] is 18.18%. The result in the data set on Mus musculus [2], in the data set with Mus musculus [3] and in the data set with Mus musculus [4] was inactive.

As to `Brc1ccc(Oc2nc3ccsc3c3nnnn23)cc1`, the Activity in the data set with Mus musculus [1] turned out to be 10.06%. In addition, the outcome in the data set on Mus musculus [2] was Active. Moreover, the outcome in the data set with Mus musculus [4] was inactive.

With `c1cnc2c(Oc3nc4ccsc4c4nnnn34)cccc2c1`, the Activity with Mus musculus [1] is on record as 23.62%. Also, the result in the data set with Mus musculus [2], with Mus musculus [3] and with Mus musculus [4] was inactive.

`c1ccc2c(Oc3nc4ccsc4c4nnnn34)cccc2c1`: the Activity in the data set with Mus musculus [1] was 9.25%. The result in the data set with Mus musculus [2], in the data set on Mus musculus [3] and in the data set on Mus musculus [4] was inactive.

Regarding `Clc1ccccc1Oc1nc2ccsc2c2nnnn12`, the Activity in the data set on Mus musculus [1] stood at 40.17%. The outcome in the data set with Mus musculus [2], in the data set on Mus musculus [3] and in the data set on Mus musculus [4] was inactive.
